Reference: the EternaBench riboswitch data

System: MS2 coat protein
Assay: apparent Kd, MS2 coat protein; higher = weaker binding; RNA-MaP array; FMN 200 µM where present
How it was run: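 The titrant was SNAP-549-labelled MS2 coat protein, run from 0.7 or 1.5 nM in doubling steps to 3 µM. It was applied to designs transcribed by stalled E. coli RNA polymerase on Illumina sequencing-chip clusters, without ligand first and then with constant ligand, in 100 mM Tris-HCl pH 7.5, 80 mM KCl, 4 mM MgCl2, BSA, DTT, yeast tRNA and Tween-20. The apparent Kd is the median of filtered per-cluster binding-curve fits, with green signal normalised to red-channel RNA signal and control-cluster median Fmax.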

[1] = designed as: ON switch for flavin mononucleotide, no ligand
[2] = ligand present: flavin mononucleotide, designed as: ON switch for flavin mononucleotide
[3] = designed as: OFF switch for flavin mononucleotide, no ligand
[4] = ligand present: flavin mononucleotide, designed as: OFF switch for flavin mononucleotide

| Sequence | apparent Kd [1] [nM] | apparent Kd [2] [nM] | apparent Kd [3] [nM] | apparent Kd [4] [nM] |
| --- | --- | --- | --- | --- |
| GCCUAGCCCAGGCCCACGGCAUCACAGGAUAUGCCGAUAACAUGAGGAUCACCCAUGUCAACUCCGCAGAAGGGUGAUAUCGUG | 174 | 28.8 | – | – |
| AUAUGAGAAGCAGGAUAUGUGAAAAAAAAACAUACAGAAGGGUUUAUGGAAAAACAUGAGGAUCACCCAUGUUCUUUGUGAUGA | 33.5 | 32.4 | – | – |
| CGAUCGUUGCAGAAGGUUAAAUAAUUAUCUACAUGUUUUACAUGAGGAUCACCCAUGUUUAUGUUGAAGGAUAUGCAAGGGUCG | – | – | 8.02 | 8.09 |
| GGGCUUUGGGAGAAGGUACAAUAAAUUAGGAGAACAUGAGGAUCACCCAUGUAAGGAUAUCCCAUGUUGUAUUAUGGUACAACC | – | – | 519 | 273 |
| AGAUGGCGAGGAUAUACAUGAGGAUCACCCAUGUGAGAGAAAAGAGUGAGGAAGAAAAGUAGAAGGCGCUGUCA | – | – | 80.6 | 130 |
| AAAACGAUGUGAGGAUAUCACCGCUGUGACGGCUGAGAAGGCACAUGAGGAUCACCCAUGUGCAGGCGUGUGUGGGUAAUCCAA | – | – | 186 | 139 |
| GUAGCAUACCGAGGAUAUUCAGGGCGUGGAUAAACAUGAGGAUCACCCAUGUGGCGAAAGCCUAGGGAGAAGGCGGAAUGCUAC | 21.5 | 16.3 | – | – |
| UGAGCUUGUGUGAGGAUAUGAGUUCGGAAAUGAGCUUAGAAGGCACAUGAGGAUCACCCAUGUAAGCGAGUUCG | – | – | 72.2 | 74.7 |
| CAUCGGAAGCAGAAGGCAUGAACGGACAUGAGGAUCACCCAUGUUGGAAACUCAUGCCCGAAAGAUGAGGAUAUGCGUCCGGGU | – | – | 72.8 | 17 |
| AGGAAACAUGAGGAUCACCCAUGUAAAUAUGGGCGAGGAUAUCGAAAGAAAAGAAAGAAACGAGAAGGCGCAAAAG | 324 | 77.7 | – | – |
| UCUGCAUAGUCAGGAUAUGCAAAAUUUAUUUUCUUCGGAAAAUAAAUAACAUGAGGAUCACCCAUGUAGAAGGGACUGUGCAGA | – | – | 16.9 | 14.7 |
| CCCAGCUAUGUGAGGAUAUUCACAUCGAUGGUAGUGAAGAAGGCACAUGAGGAUCACCCAUGUUGGUUGCCGAU | – | – | 19.4 | 28.7 |
| GUGCCUUGGGAGAAGGCCGUAUGCAAAGCAUACGGAGGAUAUUCAUACCGGAAACGGACAUGAGGAUCACCCAUGUGGCACAAA | 1360 | 46.1 | – | – |
| UUAAAUCGAAACAUGAGGAUCACCCAUGUGUUGUGGUUAAUAUAGGAUAUGUGUAUACUUUUAUGACAGAAGGAUGAUGAUACU | 16.2 | 13.2 | – | – |
| AAAAUCUAUUGAGGAUAUCGUUAUCAAAGAUAAUGAGAAGGCAAACAAUCAUGAGGACAUGAGGAUCACCCAUGUUGUGACCAU | 22.3 | 10.8 | – | – |
| GACUGACAUGAGGAUCACCCAUGUAUUCAAACAUGAGGAUAUAUAACACAUCAUCGACGGAUAGAAGGCAUAGAUA | 128 | 124 | – | – |
| AGAAACUACGAGAAGGACAUAUGAUUCUUCAGAUACAUGAGGAUCACCCAUGUAGGAUAUCGUAGUUUCAGGAUCGUGAGAUCA | – | – | 14 | 97.7 |
| GGACGGUUAGUCAGGAUAUGCUCUACCUCGGUAGAGCAGAAGGGACAUGAGGAUCACCCAUGUGAUAACUGUUC | – | – | 27.4 | 34.8 |
| GUCCUUAACAAGGAUAUCGGGCGGGUUUUUGUUUGAGAAGGUGUGACAUGAGGAUCACCCAUGUGGCGCGUGGG | – | – | 355 | 383 |
| GCAGCGUAUGUAGGAUAUCGGUCAGUUUCUGAUCGAGAAGGACAUGAGGAUCACCCAUGUAAAUUACCGACUCUGUCGGGCUGC | – | – | 6.64 | 8.6 |
| GAGCGAAAGCUCAAUGUCGAUAGCAGAAGGACAUCCUUCAACAUGAAAACAUGAGGAUCACCCAUGUAGGAUAUGCUAUCGACU | – | – | 5.32 | 5.84 |
| AGUAACAGAGGAUAUACUAUUUUAUGUGUUUAUUGUUUUGAACAUGAGGAUCACCCAUGUAGAAGGCUGAAUAA | – | – | 24.4 | 28 |
| UGUUUUCAUGUAGGAUAUGCUUGUCGUAGAUACGCAGAAGGACAUGAGGAUCACCCAUGUUAAUGCGACAGAGUAUAGAUUCUU | – | – | 15.3 | 20.6 |
| CUUUUGUGAGGAUAUUAGUAGUUUAUAAUUGGUGUUAUUACUGAGAAGGCACAUGAGGAUCACCCAUGUACAAC | – | – | 47.9 | 181 |
| ACAUGAGGAUCACCCAUGUAUACAUAGGAUAUUGGUGAUCAGGGAUGUUUUACAGGAUAUGUCUGCGAGAAGGAUGCAAGAUGU | 398 | 69 | – | – |
| GGAAAACAUGAGGAUCACCCAUGUGAGGAUAUCGAUGUCCAAAAAAAAGUGCGGGACUCGAGAAGGCACUUGGU | – | – | 57.1 | 58.4 |
| CUUCGUAUAGAGGAUAUAGGAUACCUCGGUGUCCUAGAAGGCUGUACAUGAGGAUCACCCAUGUACUUCAGAUC | – | – | 11.6 | 16 |
| GUCGGAAACGACAAAAGUAGCAUACGAGAAGGUUGAUCCAAGACAUGAGGAUCACCCAUGUAGAUAGAGGAUAUUGAAUGCUAC | 310 | 244 | – | – |

| Sequence | apparent Kd [1] [nM] | apparent Kd [2] [nM] | apparent Kd [3] [nM] | apparent Kd [4] [nM] |
| --- | --- | --- | --- | --- |
| ACUAUACGAGGAUAUACUGUCAGUACUCAGAGAUUAAUGUGACAUGAGGAUCACCCAUGUAGAAGGCGUUUACU | – | – | 31.9 | 35.3 |
| UAUAUAUAGGCAGGAUAUACAUGAAUAUAUAAUAUAUUAUAUAAUAUAACAUGAGGAUCACCCAUGUAGAAGGGCCAUAAUAUA | – | – | 67 | 106 |
| AUAACUGUACGAGGAUAUCCAAGGGCAGCCCUAGGAGAAGGCGUACAUGAGGAUCACCCAUGUACUAUAUGGAGUUCGCUCGUG | – | – | 30.7 | 88.4 |
| GCAGCGUAUGUAGGAUAUCGGUCAGUUUCUGAUCGAGAAGGACAUGAGGAUCACCCAUGUAAAUUACCGACUUUGUCGGGUUGC | – | – | 10.2 | 20.1 |
| AAUUAGGUCACAGGAUAUACUACAUCCAAUGCUGUAGAAGGGUGACACAUUCUGUGCAGACAUGAGGAUCACCCAUGUAACCAC | 27.9 | 12.8 | – | – |
| UUAAAUCAUGUAGGAUAUGCAUGGCGAAGCUACGCAGAAGGACAUGAGGAUCACCCAUGUUAUAGCUACCCAGUUAGGUGGCAA | – | – | 82.2 | 189 |
| GGUACUCAAAGAGUACCACUACGAACAUGAGGAUCACCCAUGUAGGAUAUGCUACUCAAAGAGUAGCAGAAGGACAUGUGCCUA | – | – | 17.9 | 123 |
| GAUCAACAUGAGGAUCACCCAUGUGAGGAUAUGUAUCAUAGAUCUUCGGAUCUAUGAUACAGAAGGCAUGUGGA | – | – | 204 | 46.5 |
| CCGGAGUCAGGAUAUACGAACAUGUCGCCAGAUGUCAAGGUACAUGAGGAUCACCCAUGUAGAAGGGAGGAGAA | – | – | 96.1 | 56.8 |
| CCUUUUGUAUAAGGAUAUGUAACAAGGUGUAGGCUGGUAGGACUUGCGCUUACAGAAGGUAUACAUGAGGAUCACCCAUGUCGA | – | – | 22.2 | 107 |
| CAGCGAUAGCUGAACAAUCUAUCUGAGGAUAUUCAUAAAACAUGAGGAUCACCCAUGUGAAAUUGGGAGAAGGCAGAUAGAUUG | 7.7 | 4.42 | – | – |
| UAUUUUAACUAAGGAUAUCUAUAUUAUUUUGAAACAUGAGGAUCACCCAUGUUCAUGGGAUUAUAAGAGAAGGUAGAUGAAUAA | 27.5 | 11.7 | – | – |
| CUGUGACGGUGCGCAAGUGGACGGAGAAGGGACACAUGAGGAUCACCCAUGUGAGCCUGCUAUUGUCAGGAUAUCCGUUCGUAC | – | – | 8.69 | 13.8 |
| AGGAGGUCAGGAUAUGCAUGGCGGGACUUGCGUCGUGGCGUGCAGAAGGGACAUGAGGAUCACCCAUGUGGAGC | – | – | 66.4 | 106 |
| AUGCCGUGCAGAGCGCGACGGCGUACAUGAGGAUCACCCAUGUAGGAUAUACUACACAAAGUGUAGUAGAAGGACAUGCGACUG | – | – | 62 | 145 |
| ACAAAUGGAGGAUAUACAUGAGGAUCACCCAUGUUUAUCCUACAUAUGUGAUCCUCAUGUAGAAGGCCAUAUGA | – | – | 11 | 10.6 |
| UUUUAACAUGAGGAUCACCCAUGUGAGGAUAUCGAAAUUUAUAUUAAUAUUUAUAAAACGAGAAGGCACAUUUU | – | – | 104 | 82.8 |
| GGUGCAUAUGAGAAGGCGAUCAUGAAACAUGAUCGAGGAUAUCAUGUAAACAUGAGGAUCACCCAUGUAUGGGAAUAAUGCACC | 112 | 10.4 | – | – |
| UUAUUGUGAGGAUAUCCAAUAUAUGACAUGAGGAUCACCCAUGUUUCCACUCGUACCUCCGGAGAAGGCACAUUUU | – | – | 30.8 | 21.7 |
| GAGCGAGGGACAGGAUAUGCGGCGAAACUCGCCGCAGAAGGGUCGACAUGAGGAUCACCCAUGUCCUUACGCUCCAAGUAGAGG | 97 | 488 | – | – |
| GAUUGACAUGAGGAUCACCCAUGUGAGGAUAUCGGCCGGACCUUGUUAGCUUCCAUCGCGAGAAGGUACAUAGG | – | – | 18.9 | 18.4 |
| GUGUACAGAGGAUAUACAUGAGCUAGGAAACUAGCAACCUCACAUGAGGAUCACCCAUGUAGAAGGCUGUACAC | – | – | 32.7 | 25.8 |
| UUUACGUGAGGAUAUGCGAAUAGUACGUAAGUCAUACAGACGCAGAAGGCACAUGAGGAUCACCCAUGUGAACC | – | – | 22.7 | 80.4 |
| UUGUAGUACGUAGGAUAUCAUUGAGGAUCACCCUGAGAAGGACGUGAGGACAUGAGGAUCACCCAUGUGGAUCACCCAUGUCAU | – | – | 329 | 231 |
| GUCCGGCGUGUAGGAUAUGGAUCCGAUUAGGAUCCAGAAGGACAUGAGGAUCACCCAUGUACAUGUAAACAGUCAUCACCGGAU | – | – | 7.5 | 23.5 |
| CGUUUUUAUGUAGGAUAUGCUUGUGGUAAGAUAGCAGAAGGACAUGAGGAUCACCCAUGUUAAUGAUAGAGAUUUUAUGUGGCG | – | – | 37.8 | 61.4 |
| CGAUGAGUAGGAUAUGCGUCGGAUGCAUCUGCAUGUCACUUACAUGAGGAUCACCCAUGUAGAAGGGCUCGUUC | – | – | 19 | 26 |
